Measured values published in ChEMBL document CHEMBL4622964, “Designing Dihydrofolate Reductase Inhibitors as X-ray Radiosensitizers to Reverse Radioresistance of Cervical Cancer” (ACS Med Chem Lett, 2020).

What was measured:
HeLa [1] = experiment: Antiproliferative activity against human HeLa cells assessed as reduction in cell viability preincubated for 12 hrs followed by 4 Gy irradiation and measured after 60 hrs by MTT assay; type: functional, cell-based; details: light or radiation study
Method in brief: (§1)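 MTT viability assay in HeLa cancer cells, with the test agent alone (0 Gy) or combined with 4 Gy X-rays. IC50 values are in μM. Sensitivity enhancement ratio = IC50(0 Gy)/IC50(4 Gy).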

[2] = Cytotoxicity against human Ect1 cells assessed as reduction in cell viability in presence of 4 Gy irradiation by MTT assay; type: cell-based; details: light or radiation study
Method in brief: (§2)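 MTT viability assay in Ect1/E6E7 normal ectocervical epithelial cells, with the test agent alone (0 Gy) or combined with 4 Gy X-rays. IC50 values are in μM.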

HeLa [3] = experiment: Antiproliferative activity against human HeLa cells assessed as reduction in cell viability incubated for 12 hrs by MTT assay; type: functional, cell-based; method in brief: as §1
[4] = Cytotoxicity against human Ect1 cells assessed as reduction in cell viability by MTT assay; type: cell-based; method in brief: as §2
Dihydrofolate reductase = target: T1, Dihydrofolate reductase (Homo sapiens, UniProt P00374); experiment: Inhibition of recombinant human DHFR using dihydrofolate as substrate in presence of NADPH
T1 sequence (P00374 whole entry): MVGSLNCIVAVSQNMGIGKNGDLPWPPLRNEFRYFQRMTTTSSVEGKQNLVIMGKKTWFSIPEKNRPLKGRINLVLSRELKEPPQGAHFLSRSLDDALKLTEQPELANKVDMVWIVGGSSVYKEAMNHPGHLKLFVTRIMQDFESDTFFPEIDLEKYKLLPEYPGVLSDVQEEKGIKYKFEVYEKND

[5] = Safety index, ratio of IC50 for cytotoxicity against human Ect1/E6E7 cells assessed as reduction in cell viability in presence of 4 Gy irradiation by MTT assay to antiproliferative activity against human HeLa cells assessed as reduction in cell viability preincubated for 12 hrs followed by 4 Gy irradiation and measured after 60 hrs by MTT assay; type: toxicity, cell-based; details: Ect1/E6E7 cells versus HeLa cells, read-out: Ratio IC50
Method in brief: (§3)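 MTT viability assay on Ect1/E6E7 normal ectocervical cells and HeLa cells, with 0 or 4 Gy X-rays. SER = IC50(0 Gy)/IC50(4 Gy) in the same line; safe index SI4 = IC50 Ect1/E6E7 + 4 Gy divided by IC50 HeLa + 4 Gy.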

HeLa [6] = experiment: Ratio of IC50 for antiproliferative activity against human HeLa cells assessed as reduction in cell viability incubated for 12 hrs to IC50 for antiproliferative activity against human HeLa cells assessed as reduction in cell viability preincubated for 12 hrs followed by 4 Gy irradiation and measured after 60 hrs by MTT assay; type: functional; method in brief: as §1
[7] = Ratio of IC50 for cytotoxicity against human Ect1 cells assessed as reduction in cell viability by MTT assay to cytotoxicity against human Ect1 cells assessed as reduction in cell viability in presence of 4 Gy irradiation by MTT assay; type: cell-based; details: read-out: Ratio IC50; method in brief: as §3
[8] = Safety index, ratio of IC50 for cytotoxicity against human Ect1 cells assessed as reduction in cell viability to IC50 for antiproliferative activity against human HeLa cells assessed as reduction in cell viability incubated for 12 hrs by MTT assay; type: toxicity, cell-based; details: Ect1 cells versus HeLa cells, read-out: Ratio IC50
Method in brief: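 Safe index SI0 from MTT assay without irradiation: IC50 in Ect1/E6E7 normal ectocervical cells divided by IC50 in HeLa cells.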

| Compound | IC50 (HeLa [1]) [µM] | IC50 [2] [µM] | IC50 (HeLa [3]) [µM] | IC50 [4] [µM] | IC50 (Dihydrofolate reductase) [µM] | selectivity ratio at 60 h [5] | Ratio IC50 (HeLa [6]) | selectivity ratio [7] | selectivity ratio at 12 h [8] |
| --- | --- | --- | --- | --- | --- | --- | --- | --- | --- |
| Nc1nc(N)c2nc(-c3ccccc3)c(-c3ccccc3)nc2n1 | 14.8 | 38.1 | 32.6 | 59.3 | – | – | – | – | – |
| Nc1nc(N)c2nc3c4cccnc4c4ncccc4c3nc2n1 | 6.3 | 13.9 | 9.8 | 20 | 5.8 | 2.2 | 1.6 | 1.4 | 2 |
| Nc1nc(N)c2nc3c4ccccc4c4ccccc4c3nc2n1 | > 80 | > 80 | > 80 | > 80 | > 50 | – | – | – | – |
| Nc1nc(N)c2nc(-c3ccco3)c(-c3ccco3)nc2n1 | 14.6 | 19.8 | 24.5 | 40.1 | 10.4 | 1.4 | 1.7 | 2 | 1.6 |
| Nc1nc(N)c2nc(-c3cccs3)c(-c3cccs3)nc2n1 | 2.3 | 5.3 | 4.6 | 10.9 | 1.43 | 2.3 | 2 | 2.1 | 2.5 |
| CN(Cc1cnc2nc(N)nc(N)c2n1)c1ccc(C(=O)N[C@@H](CCC(=O)O)C(=O)O)cc1 [METHOTREXATE] | 0.82 | 1.8 | 1.5 | 2.9 | – | – | – | – | – |
